Screening results from PubChem BioAssay.
NPY-Y2 antag – antagonists of human neuropeptide Y receptor Y2 | inhibition, % at 2.7 µM | 140,000 tested, 0.99% active | P49146 | AID 793 | NPY-Y2 expressing cells, antagonist mode; in the data active = inhibition above about 17%
MT stabilizer – microtubule stabilization, imaging screen. HeLa tubulin immunostaining HCS, 24 h; share of cells brighter than vehicle mean+2SD. 200,000 tested, 0.83% active. AID 2205. % tubulin-high responders, % at 10 µM;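 active = plate Z-score above 3 for both tubulin-high and condensed-nucleus cell shares, with cell loss under 80%, at 10 µM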;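 also: anti alpha tubulin signal scored within the nucleus-defined area of each cell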
NPY2 pot ag – potentiates or activates human NPY-Y2 receptor | P49146 | cells expressing NPY-Y2, potentiator/agonist read-out | activation, % at 3.6 µM | 220,000 tested, 0.45% active; in the data active = activation above about 27%;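 also: cells stimulated with NPY near EC25 plus isoproterenol at EC100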
bCat nuc transl – alters nuclear translocation of beta-catenin in HeLa cells; 190,000 tested, 0.3% active; immunofluorescence imaging; AID 1665; nuclear translocation activity, % at 5 µM;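 active = nuclear translocation activity above 50% at 5 µM, with a well cell count of 50 or more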;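 also: per-cell ratio of nuclear to cytoplasmic median beta-catenin stain intensity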
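Technique: fluorescence imaging of beta-catenin antibody stain plus DAPI / Material: human HeLa cell line / Incubation: compound treatment 24 h, 37°C, 5% CO2 / Read-out basis: % activation of per-cell nuclear versus cytoplasmic median beta-catenin signal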
NPY Y1 blocker – antagonists of human neuropeptide Y receptor Y1. P25929. HEK293-CNG Y1 cells, membrane potential fluorescence; NPY at EC95, then isoproterenol. inhibition, % at 3.6 µM. 200,000 tested, 1% active;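 active = inhibition above the campaign mean inhibition of all tested compounds plus 3 SD, cut at about 20% in these data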
Target sequence (P25929 whole entry, looked up): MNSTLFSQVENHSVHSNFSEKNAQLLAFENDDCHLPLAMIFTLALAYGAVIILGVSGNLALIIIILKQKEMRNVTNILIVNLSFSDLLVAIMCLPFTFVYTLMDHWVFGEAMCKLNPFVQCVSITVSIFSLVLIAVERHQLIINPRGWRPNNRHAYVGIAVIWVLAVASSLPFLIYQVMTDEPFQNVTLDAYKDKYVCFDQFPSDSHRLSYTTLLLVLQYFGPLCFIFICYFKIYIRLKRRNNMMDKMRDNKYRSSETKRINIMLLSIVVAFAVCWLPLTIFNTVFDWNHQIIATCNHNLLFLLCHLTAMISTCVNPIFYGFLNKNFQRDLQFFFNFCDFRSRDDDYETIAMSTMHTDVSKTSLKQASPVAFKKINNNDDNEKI
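Assay system: HEK293 Y1/CNG channel cell line; Doses: single compound dose of 3.6 µM, 0.4% DMSO; Timing: dye 3 h, compound 60 min room temperature, stimulation 45 min; Technique: Membrane-potential fluorescent dye readout; Measure: % inhibition of NPY effect.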
NPY-Y1 PAM-ag – potentiates or activates human NPY-Y1 receptor. P25929. NPY-Y1 expressing cells, potentiator/agonist activation. activation, % at 3.6 µM. 220,000 tested, 0.37% active; in the data active = activation above about 33%, passing the limit was not always enough;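 also: cells stimulated with NPY at EC10 then isoproterenol at EC100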
Of the large screens only hits and unclear results are named; the others gave an inactive call. Shown are actives, neighbours in structure and some others; about 2.6% of the full set was active somewhere.

Cc1ccc(NC(=O)c2ccccc2)cc1	none
COC(=O)CSC1=C(C#N)C(c2ccc(F)cc2)CC(=O)N1 (centres undefined)	none
CCOc1ccc2[nH]c(=O)c(CN(Cc3ccc(F)cc3)C(=O)c3ccco3)cc2c1	MT stabilizer 47
Clc1cccc(Cl)c1COc1ccccc1CNn1cnnc1	MT stabilizer 22 (no result: NPY-Y2 antag)
C#CCNC(=O)C1CCN(c2ccc(S(=O)(=O)N3CCOCC3)cc2Cl)CC1	none (no result: NPY-Y2 antag)
O=C(O)CSc1nc(-c2ccccc2)c(-c2ccccc2)[nH]1	none (no result: NPY-Y2 antag, MT stabilizer, NPY Y1 blocker)
c1ccc(CNc2ncnc3c2cnn3-c2ccccc2)cc1	MT stabilizer 54
Cc1ccc(C(=O)NCCCNc2ccc(C(F)(F)F)cc2[N+](=O)[O-])cc1	none
Cc1ccccc1NC(=O)CSC1=C(C#N)C(c2ccsc2)CC(=O)N1 (centres undefined)	MT stabilizer 26
O=C(c1ccccc1)c1nc[nH]c1C(=O)Nc1ccccc1	none
Cc1c(/C=N\NC(=O)c2csc3ccccc23)cnn1C	none (no result: bCat nuc transl)
CCCn1c(SCC(=O)N2CCN(c3ccccc3)CC2)nc2ccccc2c1=O	NPY-Y2 antag 19, NPY Y1 blocker 21 (no result: bCat nuc transl)
Cc1nc2ccccc2n1CC(=O)OCC(=O)NCCc1ccccc1	none (no result: bCat nuc transl)
Cc1cc(NC(=O)c2cc(-c3ccco3)on2)nn1Cc1ccc(Cl)cc1	MT stabilizer 18.3 (no result: bCat nuc transl)
C/C(=N\Nc1ccc([N+](=O)[O-])cc1)c1ccc(N2CCOCC2)cc1	none (no result: NPY-Y2 antag, MT stabilizer, NPY Y1 blocker)
COc1ccc(/C=N/NC(=O)c2ccc(N)cc2)cc1Cn1cc([N+](=O)[O-])cn1	MT stabilizer 12 (no result: NPY-Y2 antag)
Cc1nc2c(C(=O)N3CCCC3)cnn2c(C)c1Cc1c(F)cccc1Cl	none (no result: bCat nuc transl)
C=CCn1c(SCc2cc(C(C)=O)ccc2OCC)nc2ccccc2c1=O	NPY-Y2 antag 25.1, MT stabilizer 18.0, bCat nuc transl 98.2, NPY Y1 blocker 26.8
Cc1ccc(S(=O)(=O)N(CC(=O)N=Nc2c(O)[nH]c3ccccc23)c2ccc(C)c(C)c2)cc1	MT stabilizer 20
O=C(Nc1ccc(Cl)cc1C(=O)N1CCOCC1)c1cccc([N+](=O)[O-])c1	none
Cc1ccccc1NC(=O)CSc1nc2cc3c(cc2cc1C)CCC3	MT stabilizer 36 (no result: bCat nuc transl)
N#CC1=C(N)Oc2cc(N)ccc2C1c1cccnc1 (centres undefined)	MT stabilizer 24
CN1CCN(c2nc(-c3ccco3)cc(C(F)(F)F)n2)CC1	none
S=c1nc(-c2ccccc2)n(Cc2ccco2)c2c1CCCC2	NPY Y1 blocker 29
CC1=Nc2cc(C(=O)NCCCOC(C)C)ccc2Sc2ccccc21	MT stabilizer 24 (no result: NPY-Y2 antag)
O=c1cc(Nc2ccc3c(c2)OCCO3)[nH]c(=O)n1C1CCCCC1	MT stabilizer 49
CN(C)C(=O)c1sccc1Oc1ccc(F)cc1[N+](=O)[O-]	none (no result: NPY-Y2 antag)
CCCCNc1nc(-c2ccccc2)c(C(=O)OCC)cc1C#N	MT stabilizer 35 (no result: bCat nuc transl)
Cc1nn(Cc2ccccc2)c(Cl)c1/C=C/C(=O)OC(C(=O)NC(N)=O)C(C)C (centres undefined)	none (no result: NPY-Y2 antag)
Cc1nc2c3cc(F)ccc3n(Cc3ccc(F)cc3)c2s1	NPY-Y2 antag 18, NPY Y1 blocker 27
Nc1cc(Cl)nc(N/N=C/c2ccccc2[N+](=O)[O-])n1	none
CCCOc1ccc(NCC(=O)Nc2ccc(C)cc2C)cc1	none
CC(C)(C)CC(=O)Nc1nnc(SCC(=O)Nc2ccccc2F)s1	NPY Y1 blocker 21 (no result: NPY-Y2 antag, bCat nuc transl)
CCOC(=O)N1CCN(C(=O)c2ccc(SC)cc2OC)CC1	none (no result: NPY-Y2 antag)
Nc1nc(-c2ccc3c(c2)OCCO3)cs1	NPY Y1 blocker 20
COc1ccc(CCN2C(=O)C3CC(C)=C(C)CC3C2=O)cc1OC (centres undefined)	none (no result: bCat nuc transl)
Brc1ccc(Cn2c(-c3ccc(Br)o3)nc3ccccc32)o1	NPY-Y2 antag 29, NPY Y1 blocker 29
O=C(NCCCn1ccnc1)c1cc([N+](=O)[O-])cc([N+](=O)[O-])c1	NPY2 pot ag 78, NPY-Y1 PAM-ag 61
COc1ccc(/C=N/NC(=O)COc2ccccc2-c2ccccc2)cc1	bCat nuc transl 142
COC(=O)CSc1nc2ccc(NC(=O)c3ccccc3C(=O)N3CCOCC3)cc2s1	NPY2 pot ag 94.8, NPY-Y1 PAM-ag 109.0
N#Cc1c(N)c(C#N)c(-c2ccc3c(c2)OCO3)c2c1CCCC2	none (no result: NPY-Y2 antag, MT stabilizer, NPY2 pot ag, NPY Y1 blocker, NPY-Y1 PAM-ag)
Cn1nc(C(=O)Nc2ccc(S(=O)(=O)N3CCOCC3)cc2)c2ccccc2c1=O	none (no result: NPY-Y2 antag)
COc1ccc(Nc2ncnc3scc(-c4ccc(OC)cc4)c23)cc1	NPY-Y2 antag 31.8, MT stabilizer 13.1, NPY Y1 blocker 20.7 (no result: bCat nuc transl)
Cn1c(=O)c2c(nc(CN3CCN(c4cccc(Cl)c4)CC3)n2CCc2ccccc2)n(C)c1=O	NPY-Y2 antag 17 (no result: bCat nuc transl)
Cc1cc(NC(=O)c2cc(-c3ccncc3)nc3c(C)cccc23)no1	MT stabilizer 37 (no result: bCat nuc transl)
Cc1cc(Nc2nc3ccccc3nc2Cl)n(-c2ccccc2C)n1	MT stabilizer 13
O=C(Nc1ccccc1N1CCOCC1)c1cc(Br)c(Br)s1	none (no result: NPY-Y2 antag)
CCCCCc1ccc(OCCCC[n+]2ccccc2)c(CCCCC)c1	MT stabilizer 28 (no result: NPY-Y2 antag)
COC(=O)C(NC(=O)c1ccc(C)cc1)(Nc1cccc(C)n1)C(F)(F)F (centres undefined)	none
Cc1ccc(C(=O)c2c(C)oc3c2C(=O)C(=O)c2ccccc2-3)cc1	none
CSc1nc(Cl)c(Cc2ccc(OC(C)C)cc2)c(N(C)C)n1	NPY-Y2 antag 30, NPY Y1 blocker 49
COc1ccc(CN(C)CC(=O)NC(=O)NCc2ccccc2)c(OC)c1	none
Fc1ccc(CNc2ncnc3c2cnn3-c2ccccc2)cc1	none
COc1cc(/C=N/Nc2nc3ccccc3s2)cc([N+](=O)[O-])c1O	none (no result: NPY-Y2 antag, MT stabilizer, NPY Y1 blocker)
COc1ccc(/C=N\NC(=O)c2cccc([N+](=O)[O-])c2)cc1Cn1cc([N+](=O)[O-])cn1	none (no result: NPY-Y2 antag)
Cc1ccc(Nc2nc(-c3ccc(O)c(O)c3)cs2)nc1	NPY2 pot ag 51, NPY-Y1 PAM-ag 44 (no result: NPY-Y2 antag)
CCC(COC)NCc1cn(-c2ccc(OC)cc2)nc1-c1cccc(F)c1 (centres undefined)	none (no result: NPY-Y2 antag)
CS(=O)(=O)NCc1nnc(SCc2ccccc2C(F)(F)F)o1	none
COC(=O)[C@H](CCSC)NS(=O)(=O)c1ccccc1Br	none (no result: NPY-Y2 antag, MT stabilizer, NPY2 pot ag, NPY Y1 blocker, NPY-Y1 PAM-ag)
O=C(NC(NC(=S)Nc1ccc(Cl)cc1Cl)C(Cl)(Cl)Cl)c1cccc([N+](=O)[O-])c1 (centres undefined)	NPY2 pot ag 56, NPY-Y1 PAM-ag 56
Oc1ccc(N2CCN(C(=S)NCCc3ccccc3)CC2)cc1	none
COC(=O)c1cc(OC)c(OC)cc1NC(=O)c1ccc(C)o1	none (no result: bCat nuc transl)
